CHOP inh – inhibitors of CHOP induction in ER stress response; CHO-K1 CHOP-promoter luciferase, tunicamycin-induced, 15-18 h; inhibition, % at 10 µM; 220,000 tested, 3.8% active;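 active = compounds that reduced the stress-induced luciferase reporter signal by more than about 70% of percent inhibition, limit read from the data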;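 note: 0% = tunicamycin plus vehicle and 100% = wells without tunicamycin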
XBP1 UPR activ – adaptive UPR (XBP1) activation; CHO-XBP1 luciferase reporter, IRE1-XBP1 UPR activation, luminescence; percent of tunicamycin response, DMSO as zero; activation, % at 20 µM; 330,000 tested, 0.33% active; AID 463104;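 active = versus positive control, 20 µM dose yields 30% or more activation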;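 note: 100% = tunicamycin at 10 µg/mL and 0% = DMSO only wells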
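Test system: CHO-XBP1 luciferase reporter cells | Buffer or medium: Serum-containing F12 medium, 10% FBS | Schedule: 6 h compound exposure at 37 °C, 5% CO2 | Detection: Steady-Glo luciferase glow luminescence, 10 min after reagent addition | Read-out basis: Activation, % of tunicamycin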
UPR CHOP act – apoptotic UPR (CHOP) activation; CHO-CHOP luciferase reporter, luminescence; percent of tunicamycin response over DMSO baseline; activation, % at 10 µM; 330,000 tested, 0.34% active; AID 449763;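 active = at 10 µM dose, activation of 40% or more, normalized to positive control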;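 note: 100% = tunicamycin at 10 µg/mL and 0% = DMSO alone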
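Evaluation: % reporter activation, DMSO baseline versus tunicamycin full activation; System: CHO-CHOP luciferase reporter cell line; Input: 500 cells/well; Incubation: 6 h compound treatment, 37 °C; Measured by: Steady-Glo luciferase luminescence; Dosing: one dose, 10 µM in 0.5% DMSO; Buffer or medium: F12 medium, 10% FBS; Benchmarks: positive tunicamycin 10 µg/mL, negative DMSO alone.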
V-ATPase pHluor – regulators of yeast V-ATPase proton transport; response, % at 10 µM; AID 504577; S. cerevisiae, pHLuorin cytosolic pH fluorescence; 350,000 tested, 0.37% active; in the data active = response mostly above about 7.3%, no sharp cut-off; inactive = mostly below about 5.4%; note: actives read high
Tb MetRS inh – Trypanosoma brucei MetRS inhibition; purified T. brucei MetRS, ATP depletion, Kinase-Glo luminescence; inhibition, % at 11.9 µM; AID 624268; 360,000 tested, 0.4% active;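 active = inhibition above a per-plate cutoff of the control wells' mean inhibition plus 3 SD, cut at about 5.5% in these data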;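 note: 0% = DMSO wells median and 100% = median of wells with control inhibitor compound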
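Assay system: T. brucei methionyl-tRNA synthetase, purified | Medium: HEPES buffer with MgCl2, KCl, DTT, spermine, BSA, pyrophosphatase | Compound: 11.9 µM single point | Incubation: 15 min enzyme-compound preincubation, 2 h reaction, 10 min detection, 25 °C | Measured by: Kinase-Glo luciferase luminescence reporting remaining unconsumed ATP | Measure: % inhibition normalized to control-well medians | Replication: Singlicate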
An asterisk follows results filed as active; . = no result given. This is one part of a sample in which hits are shown more often than they occur.

SMILES	CHOP inh	XBP1 UPR activ	UPR CHOP act	V-ATPase pHluor	Tb MetRS inh
COc1cc(-c2nc(-c3ccc4c(c3)-c3ccccc3S4(=O)=O)c(-c3ccccc3)[nH]2)cc(OC)c1O	92*	13	21	-5	0
Cc1cccc(NC(=O)c2cc(-c3ccc(C)c(C)c3O)n[nH]2)c1	.	2	3	2	-1
Cc1nc(C(F)(F)F)nc(Nc2ccc(Br)cc2)c1C#N	82*	1	-1	-2	-1
Fc1ccc(/C=N/NC(=S)Nc2ccc(Cl)cc2Cl)cc1	16	5	1	5	1
Cc1cc(C)cc(N=Cc2[nH]c3ccc(Br)c(Cl)c3c2O)c1	103*	.	.	3	-1
Cc1cc(C)nc(Nc2n[nH]c(-c3ccc(C(C)(C)C)cc3)n2)n1	77*	3	7	-2	0
O=C(Nc1ccccc1Cl)c1sccc1-c1ccccc1	.	-3	0	3	1
CCOc1ccc(NC2c3ccccc3C(=O)N2Cc2ccco2)cc1 (stereo not drawn)	73*	-2	0	6	0
C[C@@H]1CN([C@@H](C)CO)S(=O)(=O)c2ccc(Br)cc2O[C@H]1CN(C)Cc1ccc(-c2ccccc2)cc1	.	.	.	-1	-1
CN(C)c1ccc2c(=O)cc[nH]c2c1	.	.	.	.	0
Cc1ccc(C=C2C(Cl)=C(Cl)C(Cl)=C2Cl)cc1	107*	-4	-4	.	.
COCCCNC(=O)c1ccc(Cn2c(=O)c3ccccc3n(Cc3cc(C)ccc3C)c2=O)cc1	3	0	3	0	-1
O=C(Nc1ccc(N2CCN(C(=O)c3ccccc3)CC2)c(Cl)c1)c1ccc(Br)o1	85*	-2	4	-1	0
O=C(NC1CCN(S(=O)(=O)c2ccccc2)CC1)c1ccc(F)cc1	.	-2	0	4	1
CCCCCn1c(=O)c(-c2nc3ccccc3[nH]2)c(O)c2ccccc21	86*	-3	0	-1	-1
CCN(CC)CCNC(=O)Cn1nc(-c2ccc(C)cc2)ccc1=O	86*	2	-2	2	-1
N#CC1=C(N)Oc2n[nH]c(-c3cccs3)c2C1c1ccsc1 (stereo not drawn)	30	4	1	6	-1
CCOC(=O)c1c(N)sc(C(O)(C(F)(F)F)C(F)(F)F)c1-c1ccc(F)cc1	78*	2	-3	.	0
O=C(NC(=S)Nc1ccc(Br)cn1)c1cncc(Br)c1	81*	7	2	0	-1
COc1ccc(CC(=O)Nc2nc(-c3ccc(F)c(F)c3)cs2)cc1	.	3	1	3	0
COc1ccc2nc(-c3ccccc3)nc(SC)c2c1	.	.	.	-2	-2
CC(C)C1C(c2ccccc2)N(C)C(c2ccccc2)CC1(O)c1ccccc1 (stereo not drawn)	73*	2	1	2	-1
CCCCc1ccc(NC2=NCC(=O)N2CCc2ccccc2)cc1	95*	-3	-3	-1	-1
CN[C@H]1C[C@H]2c3cc(N4CCN(C)CC4)ccc3CCN2C(=O)[C@H]1[C@H](C)O	.	.	.	1	-3
CC12CCC(O)CC1=CCC1C2CCC2(C)C3=NN=CC3CC12 (stereo not drawn)	.	.	.	1	0
SMILES	CHOP inh	XBP1 UPR activ	UPR CHOP act	V-ATPase pHluor	Tb MetRS inh
CC(NC(=O)C(=O)NCCC1=CCCCC1)c1ccccc1 (stereo not drawn)	95*	2	2	4	-1
CCNc1sc(C(=O)c2cccs2)c(N)c1C#N	35	4	-1	0	-1
CC(C)c1cc(C(=O)OCC(=O)NC(=O)NCc2ccco2)c(O)c(C(C)C)c1	102*	5	-1	-2	0
CCC(=O)OCCNc1cc(Sc2nc3ccccc3[nH]2)c2nonc2c1[N+](=O)[O-]	109*	.	.	-1	0
Cn1c2c(c(=O)n(C)c1=O)CS(=O)c1ccccc1N2 (stereo not drawn)	.	.	.	.	0
Cc1ccccc1NC1=C/C(=N\S(=O)(=O)c2ccc(C(=O)O)cc2)c2ccccc2C1=O	.	2	6	-4	9.7*
O=C(Nc1ccc([N+](=O)[O-])cc1)C(=O)Nc1cccc(C(=O)O)c1	102*	-7	-10	2	-1
COc1ccc(CN(C(=O)/C=C/C(=O)c2ccc(OC)cc2O)C(C(=O)NC2CCCCC2)c2ccncc2)cc1 (stereo not drawn)	-1	-1	1	0	1
CCS(=O)(=O)c1ccc2oc(Nc3ccc(C(C)(C)C)cc3)nc2c1	72*	3	1	1	0
CCOC(=O)N1CCN(C(C(=O)NC2CCCC2)C(C)C)CC1 (stereo not drawn)	.	.	.	.	0
Oc1ccc(Br)cc1/C=N/n1cnc2ccccc21	74*	6	5	-2	-1
O=C(Nc1ccc(OC(F)(F)F)cc1)Nc1cccc([N+](=O)[O-])c1	106*	11	4	3	0
C=CCc1cccc(/C=N/NC(=O)C(C)Nc2cccc(C)c2)c1O (stereo not drawn)	91*	-2	-3	-4	2
CCOC(=S)SCC(=O)N1CCc2ccccc2C1C1C(=O)CC(C)(C)CC1=O (stereo not drawn)	12	-1	1	5	0
N=S(=O)(O)Cc1noc2ccccc12	4	.	.	.	.
O=c1cc(-c2ccc(Cl)cc2)[nH]c2ccccc12	22	-2	4	.	.
CC(Nc1ccc(Br)cc1)C(=O)N/N=C/c1ccccc1OCc1ccccc1 (stereo not drawn)	92*	8	2	4	-2
O=C(Nc1ccc(Cl)cc1)c1ccc(-n2cccn2)c([N+](=O)[O-])c1	56	2	5	-5	2
CCN(CC)c1nc(Nc2ccccc2)nc(Oc2ccc(=O)n(C)n2)n1	71*	4	1	-3	1
Cc1ccccc1NC(=O)N(O)C1(C#N)CCCCC1	.	.	.	1	0
Cc1ccc(C)c(N2C(=O)c3ccc(C(=O)Nc4ccccn4)cc3C2=O)c1	.	.	.	-2	0
O=S(=O)(Nc1ncccn1)c1ccc(-n2cnnn2)cc1	-4	-4	1	9.5*	0
Cc1ccc(N2C(=O)NC(NC(=O)C3CC3)(C(F)(F)F)C2=O)cc1 (stereo not drawn)	12	0	5	-4	0
O=[N+]([O-])c1ccc(NN=Cc2ccc(O)cc2O)nc1	.	.	.	0	1
CN1CCN(c2nc3ccccc3nc2C(C#N)C(=O)OC2CCCCC2)CC1 (stereo not drawn)	72*	2	-1	1	-1
CCOC(=O)c1c(NC(=O)COc2cccc3c2CCN(C)C3=O)sc2c1CCC2	82*	-1	9	0	-1
CC1(C(=O)NS(=O)(=O)c2ccc(F)cc2F)CCN1C(=O)c1cccc(F)c1 (stereo not drawn)	.	.	.	.	0

From PubChem
